# According to ChEMBL document CHEMBL4033796, “4-Amino-7,8-dihydro-1,6-naphthyridin-5(6 H)-ones as Inhaled Phosphodiesterase Type 4 (PDE4) Inhibitors: Structural Biology and Structure-Activity Relationships” (J Med Chem, 2018):
# Calls of active or inactive are those of the source. The rule behind the calls is not given here.
# How the values were obtained:
# [1] = biological target: 3',5'-cyclic-AMP phosphodiesterase 4B (Homo sapiens, UniProt Q07343); assay: Inhibition of recombinant human PDE4B1 using [3H]-cAMP as substrate […] measured after 60 mins by scintillation proximity assay
# Chain of 3',5'-cyclic-AMP phosphodiesterase 4B (Q07343 whole entry): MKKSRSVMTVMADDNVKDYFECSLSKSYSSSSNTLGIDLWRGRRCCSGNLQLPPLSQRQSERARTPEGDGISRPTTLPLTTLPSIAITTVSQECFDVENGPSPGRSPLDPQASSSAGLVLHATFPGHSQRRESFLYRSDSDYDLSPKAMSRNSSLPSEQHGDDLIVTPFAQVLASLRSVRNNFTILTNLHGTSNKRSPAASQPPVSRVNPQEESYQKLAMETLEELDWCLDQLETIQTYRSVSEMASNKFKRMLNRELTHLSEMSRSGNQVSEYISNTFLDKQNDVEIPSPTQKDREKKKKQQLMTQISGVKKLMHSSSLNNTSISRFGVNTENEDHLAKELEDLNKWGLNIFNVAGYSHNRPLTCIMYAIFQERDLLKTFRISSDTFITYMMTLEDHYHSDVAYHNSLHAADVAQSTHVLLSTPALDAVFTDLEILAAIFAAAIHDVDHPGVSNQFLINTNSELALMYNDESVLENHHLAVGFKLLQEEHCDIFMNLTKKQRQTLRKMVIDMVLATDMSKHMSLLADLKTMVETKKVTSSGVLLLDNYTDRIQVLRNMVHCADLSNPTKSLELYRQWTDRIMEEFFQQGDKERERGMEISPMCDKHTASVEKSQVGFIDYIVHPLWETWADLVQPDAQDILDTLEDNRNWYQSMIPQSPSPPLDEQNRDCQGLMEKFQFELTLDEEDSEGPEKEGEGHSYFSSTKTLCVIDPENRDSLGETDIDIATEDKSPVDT
# Procedure, shortened: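 Compounds ranged from 10 μM to 10 pM. The reaction was started with PDE4 enzyme and run 60 min at room temperature with agitation (about 10−20% conversion), then stopped with SPA beads. [3H]-AMP was counted by scintillation.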
# [2] = Inhibition of PDE4 in human whole blood PBMC assessed as reduction in LPS-induced TNFalpha production after 24 hrs by ELISA
# Procedure, shortened: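 Heparinized whole blood from healthy donors was preincubated with LPS (1 μg/mL final) at 37 °C for 10 min. It was then added to compounds in DMSO and incubated 24 h at 37 °C with agitation, then centrifuged. Serum TNF-α was measured by sandwich ELISA with TMB read-out at 450 nm. Experiments were done 2−3 times and duplicates were averaged.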
# [3] = Apparent permeability of the compound by PAMPA assay; type: physicochemical
# Rattus norvegicus [4] = assay: Antiinflammatory activity in Sprague-Dawley rat LPS-induced neutrophilia model assessed as inhibition of LPS-induced increase in netrophils in bronchoalveolar lavage at 1000 ug/kg, it administered single dose as microspray dosed 1 hr prior to nebulized LPS challenge measured after 4 hrs by flow cytometric analysis; type: functional
# Procedure, shortened: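 Compound was suspended in PBS with 0.2% Tween 80, homogenized, and lower doses were made by 1:10 dilution. Rats (male Sprague-Dawley, 230−280 g, fasted, isoflurane) received 0.2 mL intratracheally by microsprayer, about 1 cm above the carina. Nebulized LPS challenge (30 mL over 40 min) followed 1 h later. BAL neutrophils were counted by flow cytometry 4 h after challenge.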
# [5] = Thermodynamic solubility of the compound at 22 degC; type: physicochemical; settings: read-out: Therm_solubility
# Rattus norvegicus [6] = species: Rattus norvegicus; settings: Sprague-Dawley, 2000 ug/kg
# Rattus norvegicus [7] = species: Rattus norvegicus; settings: Sprague-Dawley, 2000 ug/kg; remark: listed apart in the source
SMILES,IC50 [1] [nM],IC50 [2] [nM],also measured
COc1cccc(Nc2cc(-c3ccccc3)nc3c2C(=O)NCC3)c1,1.6,5.4,Papp [3]: 2 ×10⁻⁶ cm/s
COc1cc(Nc2cc(-c3ccccc3)nc3c2C(=O)NCC3)ccc1C(=O)O,2.3,9.9,
Cc1ccncc1Nc1cc(-c2ccccc2)nc2c1C(=O)NCC2,42,,
COc1cccc(Nc2cc(-c3cccc(OC)c3)nc3c2/C(=N/O)NCC3)c1,2000,,
O=C1NCCc2nc(-c3ccccc3)cc(Nc3cccc4ccccc34)c21,11,,
COc1cccc(Nc2cc(-c3cccc(OC)c3)nc3c2/C(=N/C#N)NCC3)c1,13,,
O=C1NCCc2nc(-c3ccccc3)cc(Nc3ccc4ncccc4c3)c21,2.3,4.8,
COc1cccc(Nc2cc(-c3cccc(-c4ccc(C(=O)O)cc4)c3)nc3c2C(=O)NCC3)c1,0.35,5.7,Papp [3]: 3.5 ×10⁻⁶ cm/s
COc1cccc(Nc2cc(-c3cccc(Br)c3)nc3c2C(=O)NCC3)c1,8.2,,
NC(=O)c1ccc(Nc2cc(-c3ccccc3)nc3c2C(=O)NCC3)cc1,1.5,4.2,
O=C1NCCc2nc(-c3ccccc3)cc(Nc3n[nH]c4ncccc34)c21,5.6,3,

# The next lines start with results.
IC50 [1] [nM],IC50 [2] [nM],SMILES,also measured
1.8,4.2,COc1cccc(Nc2cc(-c3cccc(-c4cccc(O)c4)c3)nc3c2C(=O)NCC3)c1,
0.11,0.36,CN(C)CCCNC(=O)c1cccc(-c2cccc(-c3cc(Nc4cccc5ncccc45)c4c(n3)CCNC4=O)c2)c1,
0.89,0.5,O=C1NCCc2nc(-c3cccc(-c4cccc(O)c4)c3)cc(Nc3cccc4ncccc34)c21,
640,,COc1cccc(Nc2cc(-c3ccccc3)nc3c2C(=O)NCC3C)c1 (stereo unspecified),
8.7,0.49,O=C1NCCc2nc(-c3ccccc3)cc(Nc3ccc(C[C@@H](O)CO)cc3)c21,
12,,O=C1NCCc2nc(-c3ccccc3)cc(Nc3ccc(CCO)cc3)c21,
2400,,Nc1cc(-c2ccccc2)nc2c1C(=O)NCC2,
,4,O=C(Nc1c(Cl)cncc1Cl)c1ccc(OC(F)F)c(OCC2CC2)c1 [ROFLUMILAST],inhibition in vivo at 1 mg/kg (Rattus norvegicus [4]): 80%; solubility thermodynamic [5]: 0.52 µg/mL; inhibition (Rattus norvegicus [6]): Active; inhibition (Rattus norvegicus [7]): inactive
120,270,COc1cccc(Nc2cc(-c3ccccc3)nc3c2C(=O)NC(C)C3)c1 (stereo unspecified),
25,,O=C1NCCc2nc(-c3ccccc3)cc(NCc3ccncc3)c21,
51,,COc1cccc(Nc2cc(-c3cc[n+]([O-])cc3)nc3c2C(=O)NCC3)c1,
27,,COc1cc(Nc2cc(-c3ccccc3)nc3c2C(=O)NCC3)cc(OC)c1,
14,,O=C1NCCc2nc(-c3ccccc3)cc(Nc3cccc4cnccc34)c21,
8.4,,COc1cccc(Nc2cc(-c3cccc(OC)c3)nc3c2C(=O)NCC3)c1,
9.6,140,COc1cccc(Nc2cc(-c3cccc(-c4cc(C(=O)O)ccc4O)c3)nc3c2C(=O)NCC3)c1,
3.6,6.5,COc1cccc(Nc2cc(-c3ccncc3)nc3c2C(=O)NCC3)c1,
